PfHsp90 set2 – growth inhibition of PfHsp90-expressing yeast, primary screen, antimalarial PfHsp90 inhibitor project, S. cerevisiae, BacTiter-Glo luminescence, single point, set 2. hit rate 0.32% among 310,000. BacTiter-Glo ATP, 48 h; yeast lacking PDR1 and PDR3 efflux regulators. inhibition, % at 9.4 µM;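 active = every replicate shows inhibition above about 80%, whatever the replicate mean, limit read from the data; inconclusive = mean inhibition reaches the set limit but some replicate falls short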;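 also: 0% = DMSO neutral controls and 100% = 20 µM radicicol positive controls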
HIV Env fusion – inhibitors of HIV-1 Env-driven cell-cell fusion, primary screen, HeLa-JRFL effector, CEM21 target cells, luciferase; inhibition, % at 12.3 µM; hit rate 1.1% among 360,000;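 active = mean replicate inhibition score of at least 50 and every replicate individually at or above 50; inconclusive = only one of the two criteria met; inactive = mean below 50 and not all replicates reaching 50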;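 also: 0% = plate neutral controls and 100% = maraviroc near 300 nM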
Rtt109 HAT inh – inhibitors of C. albicans Rtt109/Vps75 HAT, primary screen, biochemical, ThioGlo CoA-SH fluorescence, plate reader | purified Rtt109/Vps75, 4 h | Histone acetyltransferase RTT109 (Candida albicans (strain SC5314 / ATCC MYA-2876)), … | inhibition, % at 34.9 µM | hit rate 0.16% among 330,000;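 active = inhibition of at least 50% in every replicate; inconclusive = best replicate reaches 50% inhibition but some replicates fall short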
Target sequence (Q5AAJ8 whole entry, looked up): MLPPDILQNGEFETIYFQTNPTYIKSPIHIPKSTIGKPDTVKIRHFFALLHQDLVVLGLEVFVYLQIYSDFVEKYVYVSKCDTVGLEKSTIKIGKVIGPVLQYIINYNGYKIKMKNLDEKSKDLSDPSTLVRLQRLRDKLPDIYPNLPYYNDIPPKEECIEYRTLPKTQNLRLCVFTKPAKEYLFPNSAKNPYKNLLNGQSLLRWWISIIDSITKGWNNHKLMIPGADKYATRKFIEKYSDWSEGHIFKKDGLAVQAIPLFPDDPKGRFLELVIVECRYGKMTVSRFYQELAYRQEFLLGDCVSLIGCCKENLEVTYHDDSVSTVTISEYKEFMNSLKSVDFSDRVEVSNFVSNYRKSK
PAX8 inh HTS – inhibitors of PAX8-driven TPO luciferase reporter, primary screen, RMG-I cells, single concentration. AID 652154, 2013. inhibition, % at 12.6 µM. hit rate 1.2% among 360,000. SteadyGlo, 24 h;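 active = mean replicate inhibition at least 60% with every replicate also reaching 60%; inconclusive = only one of the two criteria is met; inactive = mean below 60% and not all replicates reaching 60%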;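 also: luciferase light reporting Pax8 driven TPO promoter activity; plate controls were median of neutral control wells for no effect and mitoxantrone controls for full effect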
N-glyco inh – increase of ERlucT glycosylation luciferase signal, primary screen, N-linked glycosylation inhibitor project, D54 ERlucT cells, luminescence, set 2; D54 ERlucT glycosylation luciferase reporter, 24 h; percent of 100 nM tunicamycin response; reporter increase, % at 12.5 µM; hit rate 0.23% among 360,000; AID 588692, 2011;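 active = mean luciferase reporter signal, scaled so untreated is 0 and the glycosylation-blocking control 100, at or above a set limit in every replicate; inconclusive = mean reaches the limit but not every replicate does; inactive = mean below the limit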;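 also: luciferase carries N-glycosylation sites so blocking glycosylation raises the light; 0% = median of neutral control wells and 100% = median of 100 nM tunicamycin wells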
Arr AP2 block – inhibitors of beta-arrestin/AP2 binding, primary screen, biochemical, GPCR trafficking, flow cytometry; hit rate 0.31% among 340,000; inhibition, % at 10 µM; FITC-arrestin peptide / GST-AP2 beads; AP2 beta2 appendage carries R879A mutation; beta-arrestin 1 C-terminal peptide binding to AP2 beta2-adaptin appendage (human);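 active = inhibition above a set limit, near 3 SD of compounds lacking own fluorescence, cut at about 54% in these data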;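 also: plate controls were DMSO wells for no effect and 5 µM unlabelled arrestin peptide for full effect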
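System: GST-AP2 R879A glutathione beads; medium: PBS, Tween 20 0.05%, BSA 0.1%; reagent: fluorescein-tagged arrestin peptide at 50 nM final; schedule: pre-incubation 12 min, peptide binding 1 h, room temperature; detection: flow cytometry, FL1 (488/535 nm); read-out: inhibition as reduced fluorescein signal on beads, percent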
Active calls of the source: *; ? = inconclusive; . = not tested or not shown; [ ] = dose if it differs, or a comment. Sampled rows, rich in hits. Any-hit rate of the full collection: about 2.3%.

SMILES	PfHsp90 set2	HIV Env fusion	Rtt109 HAT inh	PAX8 inh HTS	N-glyco inh	Arr AP2 block
O=C(Cc1ccc(F)cc1)Nc1cccc2cccnc12	-12	19	63*	-2	-3	3
O=S(=O)(Nc1cccc(-c2cn3cccnc3n2)c1)c1ccc(Cl)cc1	6	.	0	132*	-1	14
COc1ccc(OCC(=O)N2CCN(S(=O)(=O)c3ccccc3[N+](=O)[O-])CC2)cc1	-40	5	11	24	4	6
COCCNc1c2c(nc3ccccc13)CCC2	-3	-5	0	12	2	18
C[C@H]1CCCCO[C@H](CN(C)CC2CCCCC2)[C@@H](C)CN([C@@H](C)CO)C(=O)c2cc(NC(=O)Nc3ccc(F)cc3)ccc2O1	.	?	.	68*	.	.
Cc1cccc(NC(=O)Nc2ccc(Oc3c(F)c(F)c(F)c(F)c3F)cc2)c1	22	.	-5	.	-1	-2
CCCCc1c(-c2ccccc2OC)ncn1Cc1ccc(OC)cc1	.	61*	.	-3	.	.
CC1(C)C2CCC(C2)C1(C)NC(=O)CNCC1CCCCC1 (centres undefined)	8	61*	8	-1	-5	2
O=C(CSC1=NCCN1)Nc1cccc([N+](=O)[O-])c1	5	3	113*	47	9	-8
Nc1c(Cl)cc2c(c1Oc1ccccc1)C(=O)c1ccccc1C2=O	-5	125*	.	.	3	24
CO[C@@H]1CN(C)C(=O)c2cc(NS(C)(=O)=O)ccc2OC[C@H](C)N(C(=O)NC(C)C)C[C@H]1C	.	-8[16.7 µM]	.	2	.	.
CCCCNC(=S)N/N=C/C1=CCC2CC1C2(C)C (centres undefined)	22	84*	-7	1	-9	1
COC(=O)CSc1ncccc1-c1nc2ccccc2[nH]1	-5	-45	3	.	3	5
Cc1ccc(N=Cc2c(C)[nH]n(-c3nc4ccccc4[nH]3)c2=O)cc1	91*	8	7	28	-6	32
Cc1cc(C)c(C#N)c(N2CCOCC2)n1	9	.	2	.	-2	7
O=C(Nc1ccc(S(=O)(=O)N2CCN(Cc3ccccc3)CC2)cc1)c1cnccn1	-13	95*	14	.	-3	15
Cc1noc(C)c1S(=O)(=O)N(C)C[C@H]1Oc2ccc(NC(=O)NC3CCCCC3)cc2CC(=O)N([C@H](C)CO)C[C@H]1C	.	13[16.7 µM]	.	-10	.	.
COc1ccc(CN(C)C[C@H]2Oc3ccc(NC(=O)Cc4ccccc4)cc3CC(=O)N([C@H](C)CO)C[C@@H]2C)cc1	.	.	.	-19	.	.
C[C@@H]1CCCCO[C@@H](CN(C)C(=O)NC2CCCCC2)[C@@H](C)CN([C@@H](C)CO)C(=O)c2cc(NC(=O)NC3CCCCC3)ccc2O1	.	2[16.7 µM]	.	6	.	.
COc1ccc(C(=O)CCNc2cccc(Cl)c2)cc1	-18	-24	1	-114	-1	-5
CCCCC[C@H](C)N1C[C@H](COCc2ccccc2)Oc2cc(N3CCC[C@H]3C(N)=O)ccc2S1(=O)=O	.	44	.	1	.	.
C[C@H](CO)N1C[C@H](C)[C@@H](CN(C)C(=O)NC2CCCCC2)OCc2ccccc2-c2ccccc2C1=O	.	30[16.7 µM]	.	0	.	.
Cc1noc(C)c1NC(=O)N(C)C[C@H]1Oc2cc(C#CCC3CCCC3)ccc2S(=O)(=O)N([C@@H](C)CO)C[C@@H]1C	.	.	.	66*	.	.
CCOC(=O)c1nc(Nc2ccc(N3CCC(C)CC3)cc2)c2ccccc2n1	-6	62*	20	-1	-10	10
O=C(O)CCCN1C(=O)/C(=C\C(Cl)=C\c2ccccc2)SC1=S	40	-104	-6	115*	18	38
SMILES	PfHsp90 set2	HIV Env fusion	Rtt109 HAT inh	PAX8 inh HTS	N-glyco inh	Arr AP2 block
CCOC(=O)C1=C(C)NC(C)=C(C(=O)OCC)C1C(=O)OCC(=O)NCc1ccccc1	.	1	-6	.	1	7
C[C@@H]1CCCCO[C@@H](CN(C)CC2CCCCC2)[C@H](C)CN([C@H](C)CO)C(=O)c2cc(NC(=O)Nc3cccc4ccccc34)ccc2O1	.	9[16.7 µM]	.	-14	.	.
Cc1ccc(S(=O)(=O)NOCc2ccccc2)cc1	5	0	-1	25	-1	-18
COc1ccc(C2c3c(-c4ccccc4O)n[nH]c3C(=O)N2CCc2ccc(OC)c(OC)c2)cc1 (centres undefined)	.	91*	7	.	-2	-4
COc1ccccc1N=Nc1ccc(O)c2ncccc12	99*	8	-12	20	-12	29
C[C@H](CO)N1C[C@H](C)[C@H](CN(C)C(=O)Nc2cccc3ccccc23)Oc2ccc(NC(=O)Nc3ccc(F)cc3)cc2C1=O	.	.	.	6	.	.
CC(C)NC(=O)Nc1ccc2c(c1)CC(=O)N([C@H](C)CO)C[C@H](C)[C@H](CN(C)Cc1ccccc1)O2	.	16[16.7 µM]	.	-14	.	.
COc1ccc(-c2ccc3c(c2)[C@@H]2[C@@H](CCN2C(=O)C2CCCCC2)[C@H](CO)N3C)cc1	.	.	.	93*	.	.
CC1(Cc2ccccc2OC(F)(F)F)C(=O)Nc2ccc(OC(F)(F)F)cc21 (centres undefined)	.	19	.	14	-4	.
CCC/C=C(\CCC)C(NS(=O)(=O)c1cccc2cccnc12)c1ccc(C(=O)OC)cc1 (centres undefined)	.	90*	.	6	.	.
O=C(CN1C(=O)c2ccccc2S1(=O)=O)c1ccc(F)c(F)c1	0	41	-3	64*	-21	-1
COc1ccc(NC(=O)N[C@@H]2CC[C@H](CCn3cc(-c4ccccn4)nn3)O[C@H]2CO)cc1	.	-9[16.7 µM]	.	10	.	.
O=C(CSc1nnc(CNc2ccc(F)cc2)o1)N1CCN(C(=O)c2ccco2)CC1	7	.	-4	.	-1	-11
COc1ccc(COC(=O)NC2CCN(S(=O)(=O)c3ccc(OC)cc3)CC2)cc1	2	56*	-3	.	-7	22
COc1ccc(C(=O)c2sc(Nc3ccccc3)nc2N)cc1OC	13	-18	-11	11	33*	34
CCC1(O)CC2CN(CCc3c([nH]c4ccccc34)C(C(=O)OC)(c3cc4c(cc3OC)N(C=O)C3C(O)(C(=O)OC)C(OC(C)=O)C5(CC)C=CCN6CCC43C65)C2)C1 (centres undefined)	-8	-8	3	83*	3	-6
N#CC(=Cc1ccccn1)c1nc(-c2ccc(Cl)cc2)cs1	.	-33	.	-19	42*	.
CCOC(=O)c1ccccc1NC(=O)Cn1c(=O)n(Cc2ccccc2)c(=O)c2c(C)c(C)sc21	6	58*	4	-8	0	8
